Among the data in ChEMBL document CHEMBL1153376, “Lipophilic lysine-spermine conjugates are potent polyamine transport inhibitors for use in combination with a polyamine biosynthesis inhibitor” (J Med Chem, 2009) are Activity, Ki and IC50 values, retold here.

In experiment [1] the target is Diamine acetyltransferase 1 (Homo sapiens) (UniProt P21673). The experiment in a line: Inhibition of spermidine/spermine N1-acetyltransferase activity in human SK-MEL cells at 10 uM after 24 hrs relative to control. The format is cell-based. More on the design: scale not given: the % may be the effect or the level left. A digest of the protocol:
(§1)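 SK-Mel human melanoma cells exposed to 10 µM agent alone for 24 h. Enzyme activity (ODC; SSAT) measured and expressed as % of untreated control.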

The target in experiment [2] is T1, Ornithine decarboxylase (Homo sapiens) (UniProt P11926).
T1 sequence (whole entry): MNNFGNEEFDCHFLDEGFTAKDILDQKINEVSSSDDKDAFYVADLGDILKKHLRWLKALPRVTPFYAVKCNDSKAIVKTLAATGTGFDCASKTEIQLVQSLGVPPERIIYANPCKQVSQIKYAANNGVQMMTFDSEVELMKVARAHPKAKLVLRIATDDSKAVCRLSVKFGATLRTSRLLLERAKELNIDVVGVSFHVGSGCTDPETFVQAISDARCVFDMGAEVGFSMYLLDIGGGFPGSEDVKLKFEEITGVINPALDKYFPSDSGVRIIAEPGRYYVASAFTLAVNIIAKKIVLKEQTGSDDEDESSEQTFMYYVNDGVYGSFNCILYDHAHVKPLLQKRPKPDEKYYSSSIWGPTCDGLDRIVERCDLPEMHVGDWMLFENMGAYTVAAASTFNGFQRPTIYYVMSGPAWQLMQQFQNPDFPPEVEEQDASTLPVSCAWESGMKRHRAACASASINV
The experiment in a line: Inhibition of ornithine decarboxylase activity in human SK-MEL cells at 10 uM after 24 hrs relative to control. More on the design: scale not given: the % may be the effect or the level left. The format is cell-based. Put shortly: as §1

The subject of experiment [3] is MDA-MB-231. Briefly: Inhibition of [2,9-3H]spermidine uptake in human MDA-MB-231 cells after 15 mins by Lineweaver-Burke plot analysis. The format is functional, cell-based. Put shortly: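 Cells then washed three times in cold PBS and lysed in 0.1% SDS, and lysates scintillation-counted. Four substrate concentrations (0.3–3 µM) and five inhibitor concentrations (0.01–1.0 µM) plus control. Ki from slopes of Lineweaver-Burke plots against inhibitor concentration (Ki = y-intercept/slope).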

The species entered for experiment [4] is Mus musculus. Briefly: Antitumor activity against 7,12-dimethylbenz(alpha)anthracene-induced squamous cell carcinoma in FVB/N transgenic mouse model expressing K6/ODC gene assessed as tumor growth inhibition after 4 weeks. The format is functional, organism-based.
In experiment [5] the test system is Mus musculus. The experiment in a line: Antitumor activity against 7,12-dimethylbenz(alpha)anthracene-induced squamous cell carcinoma in FVB/N transgenic mouse model expressing K6/ODC gene assessed as tumor growth inhibition at 0.5 mg/kg, ip administered twice daily after 4 weeks. The format is functional, organism-based. More on the design: dose 0.5 mg/kg.
Experiment [6] relates to MDA-MB-231. Briefly: Cytotoxicity against human MDA-MB-231 cells after 6 days by MTS/PMS dye assay. To be noted: MDA-MB-231, 144 h.

pIC50, pKi: −log10 of the molar value. Activity calls are given as the source filed them. The calls are words filed in the database; no cut-off is given here.

Chain of Diamine acetyltransferase 1 (Homo sapiens) (P21673 whole entry): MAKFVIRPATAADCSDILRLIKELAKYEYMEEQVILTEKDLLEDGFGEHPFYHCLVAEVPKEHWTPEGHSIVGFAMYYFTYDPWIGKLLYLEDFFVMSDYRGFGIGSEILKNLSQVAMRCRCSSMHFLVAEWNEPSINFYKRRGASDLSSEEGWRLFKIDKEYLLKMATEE

One may read the pKi as −log10 of the Ki, conventionally taken in molar units. For `CCCCCCCCCCCCCCCC(=O)NCCCC[C@H](N)C(=O)NCCCNCCCCNCCCN`, the Activity was found to be 40% in experiment [1] and 46% in experiment [2]. In the experiment with MDA-MB-231 [3], the pKi is 8.12.

Take `NCCCC(N)(C(=O)O)C(F)F` (centres undefined): the outcome in the experiment listed under Mus musculus [4] was Active.

As for `CCCCCCCC(=O)NCCCC[C@H](N)C(=O)NCCCNCCCCNCCCN`, the Activity in experiment [1] turned out to be 40%; in experiment [2] it was 110%.

The pIC50 is the negative decadic logarithm of the IC50, by convention in mol/L. `CCCCCCCCCCCCCCCC(=O)NCCCC[C@@H](N)C(=O)NCCCNCCCCNCCCN` [AMXT-1501]: the outcome in the experiment with Mus musculus [5] was Active. In the experiment on MDA-MB-231 [6], this compound had a negative-log IC50 (pIC50) of 4.24. The compound further had a negative logarithm of the Ki (pKi) with MDA-MB-231 [3] of 7.98.
